Published values from different studies.
Lines come from different studies, so protocols differ.
Target: Death-associated protein kinase 2 (DAPK2, Homo sapiens, UniProt Q9UIK4)

Compound	effect on	technique	tested at	remaining binding [%]
CCN1CCN(Cc2ccc(C(=O)Nc3ccc(C)c(Oc4ccc5c(c4)CC(=O)N5)c3)cc2C(F)(F)F)CC1	binding	competition with immobilised ligand	1 µM	100
CC(=O)C1=C(C)N(c2cccc(C(F)(F)F)c2)C(=O)N[C@@H]1c1ccc(C#N)nc1	cell-free assay	competition with immobilised ligand	1 µM	79.2
C[C@@H](c1ccc(-n2cnc3c(N)ncnc32)cc1)N1CCc2nn(C)c(Cc3ccccc3)c2C1=O	binding	competition with immobilised ligand	0.1 µM	100
CCS(=O)(=O)c1cc2cc(C[C@](O)(CC(C)(C)c3ccc(F)cc3C(N)=O)C(F)(F)F)[nH]c2cn1	cell-free assay	competition with immobilised ligand	1 µM	90
CN(C)c1ncc(F)c(-c2cnn3ncccc23)n1	binding	–	1 µM	69
COc1ncc2cc3ccccc3nc2c1C#N	cell-free assay	competition with immobilised ligand	5 µM	97
CN(CCCC(F)(F)F)c1nccc(-c2cnn3ncccc23)n1	binding	–	1 µM	97
Cc1noc([C@H]2C[C@@H](c3ccc(C(F)(F)F)cc3)CN(C(=O)N3CCS(=O)(=O)C3)C2)n1	cell-free assay	competition with immobilised ligand	1 µM	100
C[C@@H]1CCN(c2nccc(-c3cnn4ncccc34)n2)C1	binding	–	1 µM	85
CNC(=O)[C@@H]1CC[C@@H](n2c(-c3ccc4cnccc4c3)nc3ccc(C(=O)NCc4cccc(C(N)=O)c4)cc32)C1	binding	competition with immobilised ligand	1 µM	100
F[C@@H]1CCN(c2nccc(-c3cnn4ncccc34)n2)C1	binding	–	1 µM	100
O=C(Nc1c[nH]nc1C(=O)NC1CCNCC1)c1cc(F)cc(F)c1	binding	competition with immobilised ligand	1 µM	100
Cc1cnc(Nc2ccc(C(=O)N3CCC(N4CCCC4)CC3)cc2)nc1-c1cc2ccccc2s1	binding	competition with immobilised ligand	1 µM	8.9
Nc1ncc2c(n1)-c1c([nH]c3ccc(C#CC4CC4)cc13)CCCC2	binding	competition with immobilised ligand	1 µM	100
O=C(NCCCN1CCOCC1)c1ccc(Nc2ncc(Cl)c(-c3ccc(Cl)s3)n2)cc1	binding	competition with immobilised ligand	1 µM	38
CC1CCCN1c1nccc(-c2cnn3ncccc23)n1 (stereo not shown)	binding	–	1 µM	86
Cc1c(NC(=O)c2cc(C(N)=O)nc3cc(F)ccc23)c(C(F)(F)F)nn1Cc1ccc(C#N)cc1	cell-free assay	competition with immobilised ligand	1 µM	99
O=C(NCCCN1CCOCC1)c1ccc(Nc2nccc(-c3cc4ccccc4s3)n2)cc1	binding	competition with immobilised ligand	1 µM	18
CN(c1ccnc(CNc2nc(Nc3ccc4c(c3)CC(=O)N4)ncc2C(F)(F)F)n1)S(C)(=O)=O	cell-free assay	competition with immobilised ligand	1 µM	58
c1cncc(-c2cccc(Nc3nccc(NC4CCCCC4)n3)c2)c1	binding	competition with immobilised ligand	10 µM	84
N#CC1(c2ccccn2)CCN(Cc2cc(C(=O)N3CCCC3)c(=O)n3ccccc23)CC1	cell-free assay	competition with immobilised ligand	1 µM	94
CN(C)c1nccc(-c2cnn3ncccc23)n1	binding	–	1 µM	90
